Data from article PMC3859345 (Science translational medicine, 2013).
“Also recorded” adds a separate entry of the source. Where no end group is shown, it is not given here. The star is where a group is joined. FITC = O=C1OC2(c3ccc(O)cc3Oc3cc(O)ccc32)c2ccc(NC(=S)*)cc21; Ahx = NCCCCCC(=O)O

Key:
[1] = Fluorescence emission spectra; assay type: physicochemical; settings: 100 μM in PBS, 471 nm excitation
adenocarcinoma cells = experiment: Flow cytometry, adenocarcinoma cells; assay type: binding, human; settings: for mean intensity of controls lower than that for ASY*-FITC: flow cytometry, relative to ASY*-FITC
Procedure, shortened: (§1)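 Adenocarcinoma and non-neoplastic Q-hTERT cells, grown as adherent monolayers at 37°C, 5% CO2, incubated with FITC-labelled peptide, with FITC-labelled control peptides (including a scrambled sequence), or left unstained. Mean fluorescence intensity measured by flow cytometry.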

Q-hTERT cells [2] = experiment: Flow cytometry, Q-hTERT cells; assay type: binding, human
Procedure, shortened: as §1

[3] = test system: H460, FLO1, OE33, and OE19 adenocarcinoma cells; experiment: Confocal fluorescence microscopy, control peptides; assay type: binding, human; settings: compared with ASY*-FITC
[4] = Stability testing of lyophilized powder; assay type: physicochemical; settings: −20°C
Procedure, shortened: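 GMP-synthesized FITC-peptide aliquoted into amber vials crimp-sealed with septa and stored at −20°C. Monitored by appearance (colour), HPLC and mass spectrometry over 3 years.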

H460 cells [5] = experiment: Binding affinity; parameters: species or system human; settings: read-out: apparent dissociation constant (kd); ASY*-FITC to H460 cells; averages from 3 independent experiments; least squares fit
Procedure, shortened: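 Human H460 lung adenocarcinoma cells were grown as adherent monolayers in DMEM with 10% FBS and 100 U/ml penicillin/streptomycin at 37°C, 5% CO2. They were incubated with FITC-labeled test peptide, and the apparent dissociation constant was derived from cell-bound fluorescence. Values are averages of 3 independent experiments.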

H460 cells [6] = experiment: Binding kinetics; parameters: species or system human; settings: ASY*-FITC to H460 cells; least squares fit
Procedure, shortened: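 H460 lung adenocarcinoma cells grown as adherent monolayers in DMEM with 10% FBS and 100 U/ml penicillin/streptomycin at 37°C, 5% CO2. Association time constant k determined for FITC-labelled peptide binding to these cells.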

[7] = test system: H460 adenocarcinoma cells; experiment: Confocal fluorescence microscopy, H460; assay type: binding, human
Procedure, shortened: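 Adherent H460 cultures (DMEM, 10% FBS, P/S, 37°C, 5% CO2) were incubated with FITC-labeled test peptide and examined by confocal fluorescence microscopy for plasma-membrane labeling. Non-neoplastic Q-hTERT Barrett's cells, grown in keratinocyte serum-free medium with 50 μg/ml bovine pituitary extract and 0.005 μg/ml EGF, were the control line.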

[8] = test system: FLO1 adenocarcinoma cells; experiment: Confocal fluorescence microscopy, FLO1; assay type: binding, human
Procedure, shortened: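 FLO1 esophageal adenocarcinoma cells cultured as adherent monolayers in DMEM with 10% FBS, penicillin/streptomycin and 5 μg/ml plasmocin at 37°C, 5% CO2. Plasma-membrane binding of FITC-labelled peptide assessed by confocal fluorescence microscopy.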

[9] = test system: OE33 adenocarcinoma cells; experiment: Confocal fluorescence microscopy, OE33; assay type: binding, human
Procedure, shortened: (§2)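 Adherent OE19 and OE33 esophageal carcinoma monolayers maintained at 37°C, 5% CO2 in RPMI-1640 with 10% FBS, penicillin/streptomycin and 5 μg/ml plasmocin. FITC-labelled peptide binding to the plasma membrane examined by confocal fluorescence microscopy.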

[10] = test system: OE19 adenocarcinoma cells; experiment: Confocal fluorescence microscopy, OE19; assay type: binding, human
Procedure, shortened: as §2

Q-hTERT cells [11] = experiment: Confocal fluorescence microscopy, Q-hTERT; assay type: binding, human; settings: Q-hTERT BE cells
Procedure, shortened: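 Non-neoplastic Q-hTERT Barrett's cells kept in keratinocyte serum-free medium with 50 μg/ml bovine pituitary extract, 0.005 μg/ml recombinant human EGF and penicillin/streptomycin, as adherent monolayers at 37°C, 5% CO2. Binding of FITC-labelled peptide checked by confocal fluorescence microscopy.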

[12] = test system: human esophageal mucosa (squamous, BE, HGD, EAC); experiment: Ex vivo fluorescence stereomicroscopy of resected esophageal specimens; assay type: binding; settings: 1 mm^2 regions, 12 EMR specimens
[13] = test system: Barrett's neoplasia (HGD/EAC); experiment: Confocal endomicroscopy in vivo after topical peptide administration; parameters: species or system human
human subjects [14] = settings: in vivo
human subjects [15] = experiment: Peptide safety in humans
[16] = test system: human H460 adenocarcinoma cells; experiment: Phage display biopanning, phage count / pfu binding to H460 cells; settings: pfu counts
H460 cells [17] = experiment: Competitive binding with ASY*-FITC on H460 cells; parameters: species or system human; settings: unlabeled competitor 100 to 1000 μM (GGG* control at concentrations up to 1000 μM, P>0.05, unpaired t-test)
ovarian cancer = settings: topical administration, mouse model of ovarian cancer; cited from earlier work

O=C1OC2(c3ccc(O)cc3Oc3cc(O)ccc32)c2ccc(N=C=S)cc21 [FITC, reference compound]
peak emission [1]: 519 nm

AADYYSN-GGGSK-FITC
mean intensity of controls lower than that for ASY*-FITC (adenocarcinoma cells): < 3 fold
difference between ASY*-FITC and control peptides on binding to Q-hTERT cells (Q-hTERT cells [2]): No difference
fluorescence signal of control peptides [3]: Significantly less signal

ASYNYDA [ASY*-FITC]
peak emission [1]: 519 nm
purity on HPLC at end of stability testing ([4]; 36 months, initial 97%): 95%
change in purity on HPLC ([4]; over 36 months (97% to 95%)): ~ 2%
Kd (H460 cells [5]): 32 nM
apparent association rate constant (k) (H460 cells [6]): 0.2 min⁻¹
binding on flow cytometry (in words) (adenocarcinoma cells; compared with control peptides): stronger binding to the adenocarcinoma cells
difference between ASY*-FITC and control peptides on binding to Q-hTERT cells (Q-hTERT cells [2]): No difference
binding to plasma membrane (confocal), H460 [7]: binding of ASY*-FITC to the plasma membrane
binding to plasma membrane (confocal), FLO1 [8]: binding of ASY*-FITC to the plasma membrane; also recorded: specific binding
binding to plasma membrane (confocal), OE33 [9]: binding of ASY*-FITC to the plasma membrane; also recorded: specific binding
binding to plasma membrane (confocal), OE19 [10]: binding of ASY*-FITC to the plasma membrane; also recorded: specific binding
binding to Q-hTERT cells (Q-hTERT cells [11]): did not bind to Q-hTERT cells
mean fluorescence intensities for HGD and EAC versus non-dysplastic BE and squamous [12]: significantly greater than non-dysplastic BE and squamous
greater fluorescence intensity for HGD/EAC (neoplasia) than for BE and squamous ([13]; 25 human subjects, topical 5 ml of 100 μM, 5 min incubation): 3.8 fold
in vivo binding, HGD and EAC ([13]; HGD and EAC crypts, confocal endomicroscopy): specific peptide binding to neoplastic crypts
specificity for HGD/EAC ([13]; T/B ratio threshold 4.2, 95% CI: 85%–100%, 25 human subjects): 97%
in vivo binding, squamous epithelium ([13]; normal squamous epithelium, confocal endomicroscopy): no peptide binding
onset of binding ([13]; topical administration): ~ 5 minutes
mean post/pre-EMR WBC ratio at 24 hours (human subjects [14]): 1.7±0.4
post/pre-EMR WBC ratio without peptide compared with peptide and EMR (human subjects [14]): not significantly different
mean WBC count ratio by day 5 (human subjects [15]; 14 out of 21 patients with leukocytosis resolved, SD, P<0.01, Mann Whitney test): 1.1±0.2
mean white blood cell (WBC) count at 24 hours (human subjects [15]; 21 patients with EMR, baseline 7.0×10^3, P<0.01, unpaired t-test, transient): 11.1×10^3
safety of topical application (in words) (human subjects [15]; BE patients, topical): safe and effective
patients with leukocytosis resolved by day 5 (human subjects [15]; after EMR with peptide, remaining 7 patients after day 5): 14 out of 21
urinalyses (human subjects [15]; all 25 patients, baseline and post-procedure): within normal limits
relation of adverse events to the peptide (human subjects [15]; all adverse events, clinical study): unlikely to have been related to the peptide
toxicity attributed to the peptide (human subjects [15]; animal and patient studies): No toxicity was attributed to the peptide

ASYNYDA [ASYNYDA phage]
greater binding for H460 than for Q-hTERT cells ([16]; H460 vs Q-hTERT BE cells): 5.3 fold
greater binding for H460 cells in comparison to wild-type (WT)-phage ([16]; vs WT-phage (no peptides expressed)): > 10 fold

GGGAGGGAGGGK
inhibition of ASY*-FITC binding (fluorescence intensity) (H460 cells [17]): No significant reduction in fluorescence intensity

GGGAGGGAGGGK-FITC
mean intensity of controls lower than that for ASY*-FITC (adenocarcinoma cells): < 3 fold
difference between ASY*-FITC and control peptides on binding to Q-hTERT cells (Q-hTERT cells [2]): No difference
fluorescence signal of control peptides [3]: Significantly less signal

MNDPIPQ-GGGSK-FITC
mean intensity of controls lower than that for ASY*-FITC (adenocarcinoma cells): < 3 fold
difference between ASY*-FITC and control peptides on binding to Q-hTERT cells (Q-hTERT cells [2]): No difference
fluorescence signal of control peptides [3]: Significantly less signal

{FITC-Ahx}-ASYNYDA
mean intensity of controls lower than that for ASY*-FITC (adenocarcinoma cells): < 3 fold
difference between ASY*-FITC and control peptides on binding to Q-hTERT cells (Q-hTERT cells [2]): No difference
fluorescence signal of control peptides [3]: Significantly less signal

γ-glutamyl hydroxymethyl rhodamine green
time to fluorescence activation (ovarian cancer): ~ 1 minute
